Results reported in article PMC10764114 (ACS Omega, 2023).
Read-outs that look alike come from different tables or passages of the source.

Assays:
[1] = system: U87-malignant glioma (ATCC-HTB-14); test: MTT assay, cytotoxicity against U87-malignant glioma cells; assay type: cell-based, human; details: for IC50: read-out: IC50 (μM ± SEM U87); for viability at 10 µM / viability at 40 µM / viability at 80 µM / viability at 100 µM / viability at 150 µM: read-out: % cell viability U87
Procedure, shortened: (§1)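 Cells grown in DMEM (4.5 g/L glucose, 10% FBS, 1% penicillin/streptomycin) at 37 °C, 5% CO₂. Seeded at 1 × 10³ cells/well and left 24 h to adhere. Test compound added at 10, 40, 80, 100 or 150 μM for 48 h (text also states MTT added 24 h post-dosing). MTT in PBS added for 3 h, formazan dissolved in DMSO for 30 min, OD read at 550 nm, % viability calculated from absorbance.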

[2] = system: human embryonic kidney HEK293 cell line; test: MTT assay, cytotoxicity against normal HEK293 cells; assay type: cell-based; details: for cytotoxicity in noncancerous cells (HEK293): compared with malignant glioma U87 cells, 10-150 μM
Procedure, shortened: as §1

[3] = as above; assay type: cell-based, human; details: human, HEK293 cells
Procedure, shortened: as §1

[4] = MTT assay, U87 malignant glioma cells, ± SEM

Molecule | viability at 10 µM ([1]; Homo sapiens, Glioma cell) [%] | viability at 40 µM ([1]; Homo sapiens, Glioma cell) [%] | viability at 80 µM ([1]; Homo sapiens, Glioma cell) [%] | viability at 100 µM ([1]; Homo sapiens, Glioma cell) [%] | viability at 150 µM ([1]; Homo sapiens, Glioma cell) [%] | IC50 ([1]; Homo sapiens, Glioma cell) [µM] | viability at 48 h, 10 μM [3] [%] | viability at 48 h, 40 μM [3] [%] | viability at 48 h, 80 μM [3] [%] | viability at 48 h, 100 μM [3] [%] | viability at 48 h, 150 μM [3] [%] | other results
2-(4-Isobutyl phenyl)-N′-(4-(2-oxo-2-(2-(−3,4,5-trimethoxybenzylidene)hydrazinyl)ethoxy)benzylidene)propanehydrazide [5g] | – | – | – | – | – | – | – | – | – | – | – | % cell viability U87 ([1]; concentration 10 (μM)): 56.40%; % cell viability U87 ([1]; concentration 40 (μM)): 47.40%; % cell viability U87 ([1]; concentration 80 (μM)): 39.45%; % cell viability U87 ([1]; concentration 100 (μM)): 33.32%; % cell viability U87 ([1]; concentration 150 (μM)): 30.90%; IC50 [1, 4]: 39.94 ± 0.16 µM; % cell viability HEK293 ([2]; concentration 10 (μM)): 86.66%; % cell viability HEK293 ([2]; concentration 40 (μM)): 75.46%; % cell viability HEK293 ([2]; concentration 80 (μM)): 62.21%; % cell viability HEK293 ([2]; concentration 100 (μM)): 62.12%; % cell viability HEK293 ([2]; concentration 150 (μM)): 56.11%
CC(C)Cc1ccc(C(C)C(=O)NN=Cc2ccc(OCC(=O)NN=Cc3ccc(O)cc3O)cc2)cc1 (stereo not shown) [5e, N′-(4-(2-(2-(2,4-Dihydroxybenzylidene)hydrazinyl)-2-oxoethoxy)benzylidene)-2-(4-isobutylphenyl)propanehydrazide] | 43.4 | 41 | 39.9 | 28.5 | 27.5 | 5.75 ± 0.43 | 69.4 | 69.1 | 67.9 | 62.1 | 50.8 | cytotoxicity in noncancerous cells (HEK293) [2]: lower cytotoxicity
2-(4-Isobutyl phenyl)-N′-(4-(2-(2-(4-isopropylbenzylidene)hydrazinyl)-2-oxoethoxy)benzylidene)propanehydrazide [5s] | – | – | – | – | – | – | – | – | – | – | – | % cell viability U87 ([1]; concentration 10 (μM)): 145.03%; % cell viability U87 ([1]; concentration 40 (μM)): 93.13%; % cell viability U87 ([1]; concentration 80 (μM)): 92.16%; % cell viability U87 ([1]; concentration 100 (μM)): 78.36%; % cell viability U87 ([1]; concentration 150 (μM)): 69.18%; IC50 [1, 4]: 43.73 ± 0.11 µM; % cell viability HEK293 ([2]; concentration 10 (μM)): 58.72%; % cell viability HEK293 ([2]; concentration 40 (μM)): 58.38%; % cell viability HEK293 ([2]; concentration 80 (μM)): 51.45%; % cell viability HEK293 ([2]; concentration 100 (μM)): 49.00%; % cell viability HEK293 ([2]; concentration 150 (μM)): 39.29%
COc1ccc(C=NNC(=O)COc2ccc(C=NNC(=O)C(C)c3ccc(CC(C)C)cc3)cc2)c(OC)c1 (stereo not shown) [5f, N′-(4-(2-(2-(2,4-Dimethoxybenzylidene)hydrazinyl)-2-oxoethoxy)benzylidene)-2-(4-isobutylphenyl)propanehydrazide] | 54.1 | 44.2 | 38.7 | 29 | 21.6 | 24.2 ± 0.46 | 103 | 79.2 | 71.9 | 69.9 | 63.5 | cytotoxicity in noncancerous cells (HEK293) [2]: lower cytotoxicity
COc1ccc(C=NNC(=O)COc2ccc(C=NNC(=O)C(C)c3ccc(CC(C)C)cc3)cc2)cc1O (stereo not shown) [5n, N′-(4-(2-(2-(3-Hydroxy-4-methoxybenzylidene)hydrazinyl)-2-oxoethoxy)benzylidene)-2-(4-isobutylphenyl)propanehydrazide] | 165 | 85.3 | 61.1 | 42.7 | 33.2 | 40.18 ± 0.07 | 38.1 | 28 | 24.8 | 16.9 | 12.6 | –
COc1ccc(C=NNC(=O)COc2ccc(C=NNC(=O)C(C)c3ccc(CC(C)C)cc3)cc2)c(O)c1 (stereo not shown) [5m, N′-(4-(2-(2-(2-Hydroxy-4-methoxybenzylidene)hydrazinyl)-2-oxoethoxy)benzylidene)-2-(4-isobutylphenyl)propanehydrazide] | 142 | 138 | 34.5 | 134 | 128 | 150.5 ± 0.2 | 26.2 | 26.1 | 24.2 | 21.9 | 18.6 | –
COc1cccc(C=NNC(=O)COc2ccc(C=NNC(=O)C(C)c3ccc(CC(C)C)cc3)cc2)c1 (stereo not shown) [5p, 2-(4-Isobutylphenyl)-N′-(4-(2-(2-(3-methoxybenzylidene)hydrazinyl)-2-oxoethoxy)benzylidene)propanehydrazide] | 151 | 122 | 93.7 | 93.7 | 93.5 | 90.68 ± 0.13 | 49.9 | 49.4 | 49.2 | 48.1 | 39.3 | –
CC(C)Cc1ccc(C(C)C(=O)NN=Cc2ccc(OCC(=O)NN=Cc3cccc4ccccc34)cc2)cc1 (stereo not shown) [5t, 2-(4-Isobutylphenyl)-N′-(4-(2-(2-(naphthalen-1-ylmethylene)hydrazinyl)-2-oxoethoxy)benzylidene)propanehydrazide] | 179 | 169 | 155 | 146 | 140 | 86.74 ± 0.26 | 68.7 | 58.9 | 51 | 47.3 | 43 | –
CC(C)Cc1ccc(C(C)C(=O)NN=Cc2ccc(OCC(=O)NN=Cc3cc(Br)c(O)c(Br)c3)cc2)cc1 (stereo not shown) [5i, N′-(4-(2-(2-(3,5-Dibromo-4-hydroxybenzylidene)hydrazinyl)-2-oxoethoxy)benzylidene)-2-(4-isobutylphenyl)propanehydrazide] | 40.3 | 36.9 | 31.4 | 29.9 | 24.4 | 38.32 ± 0.1 | 67.6 | 57.4 | 55.7 | 49.9 | 43.8 | –
CC(C)Cc1ccc(C(C)C(=O)NN=Cc2ccc(OCC(=O)NN=Cc3ccccc3O)cc2)cc1 (stereo not shown) [5r, N′-(4-(2-(2-(2-Hydroxybenzylidene)hydrazinyl)-2-oxoethoxy)benzylidene)-2-(4-isobutylphenyl)propanehydrazide] | 109 | 81.4 | 72.8 | 45.5 | 40.6 | 43.66 ± 0.04 | 39 | 33.6 | 32 | 26.1 | 25.1 | –
